Assays:
Plasmodium falciparum = test: Antiplasmodial activity against chloroquine-resistant ring stage Plasmodium falciparum Dd2 after 72 hrs by SYBR green 1 dye based assay; assay type: functional, organism-based
A2780 = test: Cytotoxicity against human A2780 cells; assay type: cell-based
Summary of the method: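 Antiproliferative assay on the A2780 ovarian cell line, reported as IC50 in µM.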

[1] = Plasmodium falciparum, Dd2, 72 h, read-out: IC50
[2] = Homo sapiens, A2780, read-out: IC50

Compound	IC50 (Plasmodium falciparum)	IC50 (A2780; a2780)	IC50 (Plasmodium falciparum; [1]) [µM]	IC50 (A2780; [2]) [µM]
O=c1c2cc3c(cc2c2cccc4ccn1c42)OCO3	Not Active	Non-Toxic	–	–
COc1c2c(cc3c1OCO3)[C@@]13CC[N@@](C2)[C@@H]1[C@H](O)[C@H](OC)C[C@H]3O	–	–	37	> 60
COc1c2c(cc3c1OCO3)[C@]13C=C[C@H](OC)C[C@H]1[N@](C2)C[C@H]3OC(C)=O	–	–	35	> 60
COc1c2c(cc3c1OCO3)[C@]13C=C[C@H](OC)C[C@H]1[N@](C2)C[C@H]3O	–	–	7.3	> 60
CC(=O)O[C@@H]1CC=C2CCN3Cc4cc5c(cc4[C@H]1[C@@H]23)OCO5 [ACETYLCARANINE]	–	–	3.5	56
C[C@@H]1CC[C@H]2[C@@H](C)C(=O)O[C@@H]3O[C@@]4(C)CC[C@@H]1[C@]32OO4 [ARTEMISININ]	–	–	0.0121	–
COC1=CC(=O)[C@@]23CCN(Cc4c2cc2c(c4OC)OCO2)[C@@H]3C1 [DISTICHAMINE]	–	–	> 50	> 60

— ChEMBL document CHEMBL4177705, “Antiplasmodial alkaloids from bulbs of Amaryllis belladonna Steud” (Bioorg Med Chem Lett, 2018)
